{
  "source": "ChEMBL document CHEMBL1124562",
  "about": "“(3-Amino-2-oxoalkyl)phosphonic acids and their analogues as novel inhibitors of D-alanine:D-alanine ligase” (J Med Chem, 1989)",
  "key": {"[1]": {"tested_on": "Enterococcus faecalis", "test": "Percent inhibition of D-Alanine-D-Alanine Ligase at 10e-3 M of the compound", "in_short": "(§1)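 Enzyme was a 50% ammonium sulphate fraction from sonicated Streptococcus faecalis ATCC 8043 extract (0.38 units/mg). Inhibitor was preincubated 40 min at room temperature with enzyme, 0.008 M MgCl2, 0.01 M KCl and 0.05 M Tris-Cl pH 7.9. Then 0.005 M ATP and 0.005 M (14C-1)-D-alanine were added and the mix held 30 min at 37 °C. Radiolabelled product was resolved by silica TLC and integrated.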"}, "[2]": {"test": "Inhibition of DAla-DAla Ligase by the compound", "parameters": "species or system Enterococcus faecalis", "in_short": "as §1"}, "[3]": {"tested_on": "Enterococcus faecalis", "test": "Percent inhibition of DAla-DAla Ligase at 10e-3 M of the compound", "in_short": "as §1"}, "[4]": {"test": "Inhibition of D-Alanine-D-Alanine Ligase Ligase by the compound", "parameters": "species or system Enterococcus faecalis", "in_short": "as §1"}, "[5]": {"tested_on": "Enterococcus faecalis", "test": "Percent inhibition of DAla-DAla Ligase at 10e -3 M of the compound", "in_short": "as §1"}, "[6]": {"test": "Inhibition of DAla-DAla Ligase at 10e -3 M of the compound", "parameters": "species or system Enterococcus faecalis", "in_short": "as §1"}},
  "data": [
    {"smiles": "C[C@H](N)C(=O)CP(=O)(O)O", "values": [
      {"measurement": "inhibition", "setting": "[1]", "value": 14, "unit": "%"}
    ]},
    {"smiles": "CC(C(=O)[C@@H](C)N)P(=O)(O)O", "note": "(some centres undefined)", "values": [
      {"measurement": "inhibition", "setting": "[1]", "value": 18, "unit": "%"}
    ]},
    {"smiles": "CC[C@@H](N)C(=O)CP(=O)(O)O", "values": [
      {"measurement": "inhibition", "setting": "[1]", "value": 26, "unit": "%"}
    ]},
    {"smiles": "C[C@@H](N)C(=O)CCP(=O)(O)O", "values": [
      {"measurement": "inhibition", "setting": "[1]", "value": 10, "unit": "%"}
    ]},
    {"smiles": "C[C@@H](N)C(=O)CP(=O)(O)O", "values": [
      {"measurement": "Ki", "setting": "[2]", "value": 510, "unit": "µM"},
      {"measurement": "inhibition", "setting": "[3]", "value": 71, "unit": "%"}
    ]},
    {"smiles": "N[C@@H]1CONC1=O", "note": "[CYCLOSERINE]", "values": [
      {"measurement": "Ki", "setting": "[2]", "value": 250, "unit": "µM"}
    ]},
    {"smiles": "C[C@@H](N)C(O)CP(=O)(O)O", "note": "(some centres undefined)", "values": [
      {"measurement": "inhibition", "setting": "[1]", "value": 25, "unit": "%"}
    ]},
    {"smiles": "NC(CCC(=O)CP(=O)(O)O)C(=O)O", "note": "(centres undefined)", "values": [
      {"measurement": "Ki", "setting": "[4]", "value": 500, "unit": "µM"}
    ]},
    {"smiles": "C[C@@H](N)C(=O)NP(=O)(O)O", "values": [
      {"measurement": "inhibition", "setting": "[5]", "value": 85, "unit": "%"},
      {"measurement": "Ki", "setting": "[2]", "value": 50, "unit": "µM"}
    ]},
    {"smiles": "C[C@@H](N)P(=O)(O)O", "values": [
      {"measurement": "IC50", "setting": "[6]", "value": 930, "unit": "µM"}
    ]},
    {"smiles": "C[C@@H](N)/C=C/P(=O)(O)O", "values": [
      {"measurement": "inhibition", "setting": "[5]", "value": 24, "unit": "%"}
    ]},
    {"smiles": "C[C@@H](N)C(O)C(O)P(=O)(O)O", "note": "(some centres undefined)", "values": [
      {"measurement": "inhibition", "setting": "[1]", "value": 32, "unit": "%"}
    ]}
  ]
}
